Test results published in ChEMBL document CHEMBL1122931, “Uridine 5'-diphosphate glucose analogues. Inhibitors of protein glycosylation that show antiviral activity” (J Med Chem, 1985).

Experiments:
[1] = (§1) Concentration that induces 50% cell toxicity was determined using monolayers of uninfected HeLa cells; assay type: cell-based; conditions: human, monolayers of uninfected HeLa cells; read-out: Tox50
Method in brief: (§2)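 Uninfected HeLa monolayers, grown in DMEM with 10% newborn calf serum, were exposed to several concentrations of compound. They were incubated for 48 h at 37 °C, as in the parallel HSV-1 cytopathic-effect assay. Toxicity was judged by phase-contrast microscopy.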

[2] = system: Human alphaherpesvirus 1; assay: Concentration that protects by 50% the cytopathic effect induced by herpes simplex virus - 1.; assay type: functional
Method in brief: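 HeLa monolayers (DMEM + 10% newborn calf serum) infected with HSV-1 strain KOS (Vero-grown and titrated) at moi 0.5 pfu/cell in presence of several compound concentrations; 48 h at 37 °C, then cytopathic effect scored by phase-contrast microscopy. Toxicity judged microscopically in uninfected cells.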

[3] = system: HeLa; assay: as §1; assay type: cell-based; conditions: human, hela; read-out: Tox50; method in brief: as §2

SMILES	CC50 [1]	CPE50 [2]	CC50 [3]
NC(=O)O[C@H]1O[C@H](COCc2ccccc2)[C@@H](OCc2ccccc2)[C@H](OCc2ccccc2)[C@H]1OCc1ccccc1	> 350 µM	>350 µM	
CC1(C)O[C@@H]2[C@H](O1)[C@@H](COS(=O)(=O)NC(=O)O[C@H]1O[C@H](COCc3ccccc3)[C@@H](OCc3ccccc3)[C@H](OCc3ccccc3)[C@H]1OCc1ccccc1)O[C@H]2n1ccc(=O)[nH]c1=O	230 µM	85 µM	
O=C(NS(=O)(=O)OC[C@H]1OC(n2ccc(=O)[nH]c2=O)[C@H](O)[C@@H]1O)O[C@H]1O[C@H](COCc2ccccc2)[C@@H](OCc2ccccc2)[C@H](OCc2ccccc2)[C@H]1OCc1ccccc1 (some centres undefined)	360 µM	90 µM	
CC(=O)N[C@H]1[C@@H](OC(=O)NS(=O)(=O)OC[C@H]2OC(n3ccc(=O)[nH]c3=O)[C@H](O)[C@@H]2O)O[C@H](COC(C)=O)[C@@H](OC(C)=O)[C@@H]1OC(C)=O (some centres undefined)	> 575 µM	>575 µM	
CC1(C)O[C@@H]2[C@H](O1)[C@@H](COS(N)(=O)=O)O[C@H]2n1ccc(=O)[nH]c1=O	740 µM	740 µM	
CC1(C)O[C@@H]2[C@H](O1)[C@@H](COC(N)=O)O[C@H]2n1ccc(=O)[nH]c1=O	> 660 µM	>660 µM	
Nc1nc2c(ncn2COCCO)c(=O)[nH]1 [ACYCLOVIR]	10000 µM	60 µM	
NC12CC3CC(CC(C3)C1)C2 [AMANTADINE]	500 µM	200 µM	
O=c1[nH]c(=O)n([C@H]2C[C@H](O)[C@@H](CO)O2)cc1/C=C/Br [BRIVUDINE]	400 µM	1 µM	
CC(=O)N[C@H]1[C@@H](O[C@@H]2O[C@H](CC(O)[C@H]3O[C@@H](n4ccc(=O)[nH]c4=O)[C@H](O)[C@@H]3O)[C@H](O)[C@H](O)[C@H]2NC(=O)/C=C/CC(C)C)O[C@H](CO)[C@@H](N)[C@@H]1O (some centres undefined) [TUNICAMYCIN]			1 µM
